# In ChEMBL document CHEMBL1641468, “Synthesis of modified siRNA bearing C-5 polyamine-substituted pyrimidine nucleoside in their 3'-overhang regions and its RNAi activity” (Bioorg Med Chem Lett, 2011):
# Activity calls are given as the source filed them. The rule behind the calls is not given here.
# Columns and labels:
# [1] = target: T1, Hepatocyte nuclear factor 4-alpha (Homo sapiens) (UniProt P41235); assay: Inhibition of HNF4alpha mRNA expression in human HepG2 cells after 24 hrs by RT-PCR analysis; assay type: cell-based; conditions: in the assay text read “after 48 hrs” for “after 24 hrs”
# T1 sequence (whole entry): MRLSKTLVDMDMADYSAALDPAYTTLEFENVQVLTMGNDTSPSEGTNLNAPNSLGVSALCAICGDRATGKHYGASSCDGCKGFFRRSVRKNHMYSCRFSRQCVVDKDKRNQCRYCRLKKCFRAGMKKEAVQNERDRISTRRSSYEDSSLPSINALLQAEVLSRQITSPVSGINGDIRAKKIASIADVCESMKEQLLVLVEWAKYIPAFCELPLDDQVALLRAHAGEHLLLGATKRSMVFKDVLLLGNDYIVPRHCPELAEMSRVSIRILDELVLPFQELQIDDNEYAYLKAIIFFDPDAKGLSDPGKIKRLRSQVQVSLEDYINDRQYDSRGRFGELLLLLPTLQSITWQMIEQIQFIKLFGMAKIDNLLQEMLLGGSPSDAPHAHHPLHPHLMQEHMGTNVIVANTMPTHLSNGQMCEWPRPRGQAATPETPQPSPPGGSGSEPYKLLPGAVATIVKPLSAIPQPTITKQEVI
# Outline: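 HepG2 cells were grown in DMEM with 5% FBS at 37 °C and transfected with siRNA using a transfection reagent. After 24 h at 37 °C, the medium was changed to DMEM with 10% FBS and cells were incubated a further 24 h. Total RNA was reverse-transcribed for real-time PCR (40 cycles). HNF4α mRNA was normalized to GAPDH by ΔΔCt and expressed relative to nonsense control siRNA, using the mean Ct of duplicate PCRs from independent cells.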
# [2] = target: T1, Hepatocyte nuclear factor 4-alpha (Homo sapiens); assay: Inhibition of HNF4alpha mRNA expression in human HepG2 cells after 24 hrs by real-time RT-PCR
# [3] = Chemical stability of the compound in presence of snake venom phosphodiesterase after 30 mins by RP-HPLC analysis; assay type: physicochemical; conditions: 0.5 h
# Outline: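 Each oligoribonucleotide (0.8 nmol) incubated with snake venom phosphodiesterase, a 3'-exonuclease (0.01 U), in 200 mM Tris–HCl pH 8.0 with 100 mM MgCl₂ at 37 °C for 5 and 30 min; mixtures analysed by RP-HPLC, remaining full-length RNA expressed as fraction of total RNA from chromatogram peak areas.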
SMILES,Activity [1],Activity [2],Stability [3]
Cc1cn([C@H]2C[C@H](OP(=O)(O)OC[C@H]3O[C@@H](n4cc(CC(=O)NCCN(CCN)CCN)c(=O)[nH]c4=O)C[C@@H]3O)[C@@H](COP(=O)(O)O[C@@H]3[C@H](O)[C@@H](COP(=O)(O)O[C@H]4[C@@H](O)[C@H](n5cnc6c(N)ncnc65)O[C@@H]4COP(=O)(O)O[C@H]4[C@@H](O)[C@H](n5ccc(N)nc5=O)O[C@@H]4COP(=O)(O)O[C@H]4[C@@H](O)[C@H](n5cnc6c(N)ncnc65)O[C@@H]4COP(=O)(O)O[C@@H]4[C@H](O)[C@@H](COP(=O)(O)O[C@@H]5[C@H](O)[C@@H](COP(=O)(O)O[C@H]6[C@@H](O)[C@H](n7ccc(=O)[nH]c7=O)O[C@@H]6COP(=O)(O)O[C@@H]6[C@H](O)[C@@H](COP(=O)(O)O[C@@H]7[C@H](O)[C@@H](COP(=O)(O)O[C@H]8[C@@H](O)[C@H](n9ccc(=O)[nH]c9=O)O[C@@H]8COP(=O)(O)O[C@@H]8[C@H](O)[C@@H](COP(=O)(O)O[C@H]9[C@@H](O)[C@H](n%10ccc(N)nc%10=O)O[C@@H]9COP(=O)(O)O[C@@H]9[C@H](O)[C@@H](COP(=O)(O)O[C@H]%10[C@@H](O)[C@H](n%11ccc(=O)[nH]c%11=O)O[C@@H]%10COP(=O)(O)O[C@@H]%10[C@H](O)[C@@H](COP(=O)(O)O[C@H]%11[C@@H](O)[C@H](n%12cnc%13c(N)ncnc%13%12)O[C@@H]%11COP(=O)(O)O[C@H]%11[C@@H](O)[C@H](n%12ccc(N)nc%12=O)O[C@@H]%11COP(=O)(O)O[C@@H]%11[C@H](O)[C@@H](COP(=O)(O)O[C@H]%12[C@@H](O)[C@H](n%13cnc%14c(=O)[nH]c(N)nc%14%13)O[C@@H]%12COP(=O)(O)O)O[C@H]%11n%11cnc%12c(=O)[nH]c(N)nc%12%11)O[C@H]%10n%10cnc%11c(=O)[nH]c(N)nc%11%10)O[C@H]9n9cnc%10c(=O)[nH]c(N)nc%109)O[C@H]8n8cnc9c(=O)[nH]c(N)nc98)O[C@H]7n7cnc8c(=O)[nH]c(N)nc87)O[C@H]6n6cnc7c(=O)[nH]c(N)nc76)O[C@H]5n5cnc6c(=O)[nH]c(N)nc65)O[C@H]4n4cnc5c(=O)[nH]c(N)nc54)O[C@H]3n3cnc4c(N)ncnc43)O2)c(=O)[nH]c1=O,Active,Active,Stable
NCCN(CCN)CCNC(=O)Cc1cn([C@H]2C[C@H](OP(=O)(O)OC[C@H]3O[C@@H](n4cc(CC(=O)NCCN(CCN)CCN)c(=O)[nH]c4=O)C[C@@H]3O)[C@@H](COP(=O)(O)O[C@@H]3[C@H](O)[C@@H](COP(=O)(O)O[C@H]4[C@@H](O)[C@H](n5cnc6c(N)ncnc65)O[C@@H]4COP(=O)(O)O[C@H]4[C@@H](O)[C@H](n5ccc(N)nc5=O)O[C@@H]4COP(=O)(O)O[C@H]4[C@@H](O)[C@H](n5cnc6c(N)ncnc65)O[C@@H]4COP(=O)(O)O[C@@H]4[C@H](O)[C@@H](COP(=O)(O)O[C@@H]5[C@H](O)[C@@H](COP(=O)(O)O[C@H]6[C@@H](O)[C@H](n7ccc(=O)[nH]c7=O)O[C@@H]6COP(=O)(O)O[C@@H]6[C@H](O)[C@@H](COP(=O)(O)O[C@@H]7[C@H](O)[C@@H](COP(=O)(O)O[C@H]8[C@@H](O)[C@H](n9ccc(=O)[nH]c9=O)O[C@@H]8COP(=O)(O)O[C@@H]8[C@H](O)[C@@H](COP(=O)(O)O[C@H]9[C@@H](O)[C@H](n%10ccc(N)nc%10=O)O[C@@H]9COP(=O)(O)O[C@@H]9[C@H](O)[C@@H](COP(=O)(O)O[C@H]%10[C@@H](O)[C@H](n%11ccc(=O)[nH]c%11=O)O[C@@H]%10COP(=O)(O)O[C@@H]%10[C@H](O)[C@@H](COP(=O)(O)O[C@H]%11[C@@H](O)[C@H](n%12cnc%13c(N)ncnc%13%12)O[C@@H]%11COP(=O)(O)O[C@H]%11[C@@H](O)[C@H](n%12ccc(N)nc%12=O)O[C@@H]%11COP(=O)(O)O[C@@H]%11[C@H](O)[C@@H](COP(=O)(O)O[C@H]%12[C@@H](O)[C@H](n%13cnc%14c(=O)[nH]c(N)nc%14%13)O[C@@H]%12COP(=O)(O)O)O[C@H]%11n%11cnc%12c(=O)[nH]c(N)nc%12%11)O[C@H]%10n%10cnc%11c(=O)[nH]c(N)nc%11%10)O[C@H]9n9cnc%10c(=O)[nH]c(N)nc%109)O[C@H]8n8cnc9c(=O)[nH]c(N)nc98)O[C@H]7n7cnc8c(=O)[nH]c(N)nc87)O[C@H]6n6cnc7c(=O)[nH]c(N)nc76)O[C@H]5n5cnc6c(=O)[nH]c(N)nc65)O[C@H]4n4cnc5c(=O)[nH]c(N)nc54)O[C@H]3n3cnc4c(N)ncnc43)O2)c(=O)[nH]c1=O,Active,Active,Stable
Cc1cn([C@H]2C[C@H](OP(=O)(O)OC[C@H]3O[C@@H](n4cc(C)c(=O)[nH]c4=O)C[C@@H]3O)[C@@H](COP(=O)(O)O[C@@H]3[C@H](O)[C@@H](COP(=O)(O)O[C@H]4[C@@H](O)[C@H](n5cnc6c(N)ncnc65)O[C@@H]4COP(=O)(O)O[C@H]4[C@@H](O)[C@H](n5ccc(N)nc5=O)O[C@@H]4COP(=O)(O)O[C@H]4[C@@H](O)[C@H](n5cnc6c(N)ncnc65)O[C@@H]4COP(=O)(O)O[C@@H]4[C@H](O)[C@@H](COP(=O)(O)O[C@@H]5[C@H](O)[C@@H](COP(=O)(O)O[C@H]6[C@@H](O)[C@H](n7ccc(=O)[nH]c7=O)O[C@@H]6COP(=O)(O)O[C@@H]6[C@H](O)[C@@H](COP(=O)(O)O[C@@H]7[C@H](O)[C@@H](COP(=O)(O)O[C@H]8[C@@H](O)[C@H](n9ccc(=O)[nH]c9=O)O[C@@H]8COP(=O)(O)O[C@@H]8[C@H](O)[C@@H](COP(=O)(O)O[C@H]9[C@@H](O)[C@H](n%10ccc(N)nc%10=O)O[C@@H]9COP(=O)(O)O[C@@H]9[C@H](O)[C@@H](COP(=O)(O)O[C@H]%10[C@@H](O)[C@H](n%11ccc(=O)[nH]c%11=O)O[C@@H]%10COP(=O)(O)O[C@@H]%10[C@H](O)[C@@H](COP(=O)(O)O[C@H]%11[C@@H](O)[C@H](n%12cnc%13c(N)ncnc%13%12)O[C@@H]%11COP(=O)(O)O[C@H]%11[C@@H](O)[C@H](n%12ccc(N)nc%12=O)O[C@@H]%11COP(=O)(O)O[C@@H]%11[C@H](O)[C@@H](COP(=O)(O)O[C@H]%12[C@@H](O)[C@H](n%13cnc%14c(=O)[nH]c(N)nc%14%13)O[C@@H]%12COP(=O)(O)O)O[C@H]%11n%11cnc%12c(=O)[nH]c(N)nc%12%11)O[C@H]%10n%10cnc%11c(=O)[nH]c(N)nc%11%10)O[C@H]9n9cnc%10c(=O)[nH]c(N)nc%109)O[C@H]8n8cnc9c(=O)[nH]c(N)nc98)O[C@H]7n7cnc8c(=O)[nH]c(N)nc87)O[C@H]6n6cnc7c(=O)[nH]c(N)nc76)O[C@H]5n5cnc6c(=O)[nH]c(N)nc65)O[C@H]4n4cnc5c(=O)[nH]c(N)nc54)O[C@H]3n3cnc4c(N)ncnc43)O2)c(=O)[nH]c1=O,Active,Active,
